In ChEMBL document CHEMBL1141802, “Sesquiterpenoid metabolites with antiplasmodial activity from a Caribbean gorgonian coral, Eunicea sp” (J Nat Prod, 2005) one finds Activity and IC50 data, which are given here for seven compounds.

Converted amounts (≈) assume the structure as drawn. The source made the active and inactive calls. No cut-off for these calls is given here.

Assay [1] relates to Mycobacterium tuberculosis. As to the kind of experiment: Antimicrobial activity against Mycobacterium tuberculosis H37Rv at 6.25 ug/mL. Type of assay: functional, organism-based.
A further assay relates to Plasmodium falciparum. Kind of assay: Antimalarial activity against chloroquine-resistant Plasmodium falciparum W2 by Picogreen dye fluorimetry. Type of assay: functional, organism-based. The gist of the method:
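Fluorometric growth-inhibition assay on chloroquine-resistant W2 strain, detecting parasite DNA by PicoGreen intercalation. Result expressed as IC50 in μg/mL.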

Assay [2] can be described thus: Cytotoxicity against human […] cells. The assay is classed as functional, cell-based.
Another assay relates to HL-60(TB). As to the kind of experiment: Cytotoxicity against human HL-60(TB) cells. Type of assay: functional, cell-based.
The test system of the next assay is MCF7. As to the kind of experiment: Cytotoxicity against human MCF7 cells. The assay is classed as functional, cell-based.
Another assay concerns MOLT-4. Kind of assay: Cytotoxicity against human MOLT4 cells. The assay is classed as functional, cell-based.
The subject of a further assay is CCRF-CEM. Kind of assay: Cytotoxicity against human CCRF-CEM cells. The assay is classed as functional, cell-based.
Assay [3] concerns the target Cyclin-dependent kinase 1/cyclin B1 (Homo sapiens) (UniProt P06493+P14635). As to the kind of experiment: Inhibition of Cdc2/cyclin B.
The test system of assay [4] is M-phase inducer phosphatase (Cdc25). Kind of assay: Inhibition of Cdc25.

Sequence of Cyclin-dependent kinase 1/cyclin B1 (Homo sapiens) (P06493 whole entry, looked up): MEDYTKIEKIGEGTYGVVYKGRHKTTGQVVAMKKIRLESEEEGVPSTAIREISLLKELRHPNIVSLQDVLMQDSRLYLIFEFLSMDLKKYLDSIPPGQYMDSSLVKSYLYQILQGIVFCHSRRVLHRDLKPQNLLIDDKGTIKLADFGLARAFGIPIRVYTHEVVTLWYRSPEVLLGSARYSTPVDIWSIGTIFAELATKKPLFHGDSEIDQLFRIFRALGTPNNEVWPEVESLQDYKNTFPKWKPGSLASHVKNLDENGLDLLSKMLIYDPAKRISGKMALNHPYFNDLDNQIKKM
Sequence of Cyclin-dependent kinase 1/cyclin B1 (Homo sapiens) (P14635 whole entry, looked up): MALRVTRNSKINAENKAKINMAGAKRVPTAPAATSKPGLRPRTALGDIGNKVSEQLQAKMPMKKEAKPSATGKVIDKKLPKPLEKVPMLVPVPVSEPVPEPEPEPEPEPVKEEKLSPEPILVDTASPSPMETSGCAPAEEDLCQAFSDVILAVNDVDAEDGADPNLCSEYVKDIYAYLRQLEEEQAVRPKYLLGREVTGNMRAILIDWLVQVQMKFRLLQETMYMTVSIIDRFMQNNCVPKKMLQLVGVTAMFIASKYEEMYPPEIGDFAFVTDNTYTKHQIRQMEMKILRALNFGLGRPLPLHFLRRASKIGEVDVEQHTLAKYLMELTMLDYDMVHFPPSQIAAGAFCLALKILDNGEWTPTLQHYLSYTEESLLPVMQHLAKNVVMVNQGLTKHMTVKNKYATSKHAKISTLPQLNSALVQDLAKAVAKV

In the case of `C=C[C@@]1(C)CC[C@@H](C(C)=O)[C@@H](OC(=O)/C=C/C(C)(C)O)[C@@H]1C(=C)C`, the result in [1] was inactive.

Regarding `C=C[C@@]1(C)CCC2=C(C)C(=O)O[C@H]2[C@@H]1C(=C)C`, the IC50 with Plasmodium falciparum is greater than 50 µg/mL.

Take `C=C1CC[C@@H]2[C@H](/C=C(\C)CC[C@@H]1O)OC(=O)[C@H]2C`: the IC50 in [2] was 90.4 µg/mL (≈ 361 µM); with HL-60(TB), 51.5 µg/mL (≈ 206 µM); in the assay on MCF7, 82.2 µg/mL (≈ 328 µM); in the assay with MOLT-4, 19.6 µg/mL (≈ 78.3 µM); in the assay on Plasmodium falciparum it was 18 µg/mL (≈ 71.9 µM); with CCRF-CEM, 31.3 µg/mL (≈ 125 µM).

On to `C=C1CC[C@@H](C(C)=O)[C@@H](OC(=O)/C=C/C(C)(C)O)/C=C(\C)CC[C@@H]1O`, for which the outcome in [3] and in assay [4] was inactive. Also, in the assay with Plasmodium falciparum, the concentration for half-maximal inhibition (IC50) is 14 µg/mL (≈ 39.9 µM).

Turning to `C=C1CC[C@H](O)[C@@]2(C)CC[C@@H]3[C@@H](OC(=O)[C@H]3C)[C@H]12`, inhibition in the assay with Plasmodium falciparum was half-maximal at 14 µg/mL (≈ 55.9 µM) (IC50). Besides, the result in assay [1] was inactive.

For the compound `C=C1CC[C@@H](C(C)=O)[C@@H](OC(=O)/C=C/C(C)(C)O)/C=C(\C)CCC1=O`, the outcome in [3], in [1] and in assay [4] was inactive. Also, in the assay on Plasmodium falciparum, the IC50 was determined as 16 µg/mL (≈ 45.9 µM).

`C=C1CC[C@H](O)[C@@]2(C)CC[C@@H](C(C)=O)[C@@H](OC(=O)/C=C/C(C)(C)O)[C@H]12` showed an IC50 in the assay with Plasmodium falciparum of 10 µg/mL (≈ 28.5 µM). The result in assay [1] was inactive.
